Common to all, as to type: functional
Test [1] has as its system Mus musculus. The test is described as follows: Antinociceptive activity in ip dosed Swiss albino mouse assessed as latency time after 30 mins by tail flick method. A digest of the protocol:
(§1)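 Swiss albino mice (20–25 g) received compounds ip at 9.5–12.58 mg/kg in 0.2% Tween suspension. Tail-flick latency to radiant heat was measured, with stimulus intensity set to give a 3–4 s baseline. Readings were taken just before injection and at 15, 30, 60 and 120 min after. Significance was assessed by Student's t test.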
Background: Thermal pain tests record how soon the animal reacts.

Test [2] deals with Mus musculus. The test is described as follows: Antinociceptive activity in ip dosed Swiss albino mouse assessed as latency time by tail flick method. A digest of the protocol:
as §1

Test [3] relates to Mus musculus. As to the kind of experiment: Antinociceptive activity in ip dosed Swiss albino mouse assessed as latency time after 30 mins by hot plate method. A digest of the protocol: (§2)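 Swiss albino mice (20–25 g) were housed 7 days at 30 ± 1 °C before testing, in groups of six. Compounds were given ip at 9.5–12.58 mg/kg as a 0.2% Tween suspension. Mice were placed on a 55 ± 0.5 °C hot plate before dosing and at 15, 30, 60 and 120 min after dosing, with a 15 s cut-off. Significance was assessed by Student's t test.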

For test [4], the system named is Mus musculus. The test is described as follows: Antinociceptive activity in ip dosed Swiss albino mouse assessed as latency time after 60 mins by tail flick method. In short, it runs like this:
as §1

Test [5] concerns Rattus norvegicus. As to the kind of experiment: Antiinflammatory activity assessed as reduction of carrageenan-induced paw volume in intraperitoneally dosed Wistar rat after 3 hrs. Further details: scale not given: the % may be the effect or the level left. In short, it runs like this:
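Wistar rats of either sex (120–150 g) were dosed ip with compounds at 9.5–12.58 mg/kg in 0.2% Tween suspension. After 1 h, 0.05 ml of 1.0% w/v carrageenan in 0.9% NaCl was injected into the left hind paw. Paw volume was measured by mercury-displacement plethysmometry before injection and at 1, 2 and 3 h. Percent inhibition of the 3 h swelling was calculated.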
On the technique in general: In the carrageenan paw model, swelling and tenderness develop within hours.

In test [6] the test system is Mus musculus. As to the kind of experiment: Antinociceptive activity in ip dosed Swiss albino mouse assessed as latency time after 60 mins by hot plate method. In short, it runs like this:
as §2

Test [7] has as its system Mus musculus. The test is described as follows: Antinociceptive activity in ip dosed Swiss albino mouse assessed as latency time after 15 mins by tail flick method. A digest of the protocol: as §1
Test [8] deals with Mus musculus. The test is described as follows: Antinociceptive activity in ip dosed Swiss albino mouse assessed as latency time by hot plate method. In short, it runs like this:
as §2

The test system of test [9] is Mus musculus. The test is described as follows: Antinociceptive activity in ip dosed Swiss albino mouse assessed as latency time after 15 mins by hot plate method. A digest of the protocol: as §2
The test system of test [10] is Mus musculus. The test is described as follows: Antinociceptive activity in ip dosed Swiss albino mouse assessed as latency time after 120 mins by hot plate method. In short, it runs like this: as §2
For test [11], the system named is Mus musculus. As to the kind of experiment: Antinociceptive activity in ip dosed Swiss albino mouse assessed as latency time after 120 mins by tail flick method. A digest of the protocol:
as §1

In test [12] the test system is Rattus norvegicus. As to the kind of experiment: Antiinflammatory activity assessed as reduction of carrageenan-induced paw volume in Wistar rat at 10 mg/kg, ip after 3 hrs. The conditions noted are these: route intraperitoneal.

Drawing on ChEMBL document CHEMBL1144541, “Antinociceptive and antiinflammatory activities and QSAR studies on 2-substituted-4,5-diphenyl-1H-imidazoles” (2007), this text covers Activity and inhibition in vivo for ten compounds.

The term inhibition in vivo denotes the drop in the measured response relative to a control, in per cent.

As for `O=[N+]([O-])c1ccccc1-c1nc(-c2ccccc2)c(-c2ccccc2)[nH]1`, the Activity in [1] came to 4.38 s; in [2], 4.09 s; in test [3], 4.62 s; in test [4], 4.38 s; in test [5] it was 30.24%; in test [6], 4.67 s. The Activity in test [7] came out at 4.1 s; in [8], 4.5 s; in test [9], 4.52 s; in test [10], 4.71 s; in test [11] it was 4.39 s.

For the compound `C(=C\c1nc(-c2ccccc2)c(-c2ccccc2)[nH]1)/c1ccccc1`, the Activity in [2] came to 4.16 s; in test [3] it was 5.58 s; in test [4], 4.68 s; in test [5], 55.82%; in test [6] it was 5.94 s; in test [7] it was 4.28 s. The Activity in [8] is listed as 4.67 s; in [9] it was 5.17 s; in test [10], 6.12 s; in test [11], 4.75 s. In test [12], the inhibition in vivo at 10 mg/kg came out at 55.8%.

For the compound `O=[N+]([O-])c1cccc(-c2nc(-c3ccccc3)c(-c3ccccc3)[nH]2)c1`, the Activity in test [1] turned out to be 4.36 s; in test [2], 4.09 s; in test [3], 4.6 s; in [4], 5.74 s; in test [5], 4.66%; in test [6], 4.62 s. Also, the Activity is listed as 4.09 s in [7]; 4.55 s in [8]; 4.56 s in [9]; 5.62 s in [10]; 5.82 s in test [11].

For the compound `COc1ccccc1-c1nc(-c2ccccc2)c(-c2ccccc2)[nH]1`, the Activity is 5.98 s in test [1]; 4.21 s in [2]; 6.89 s in test [3]; 7.64 s in test [4]; 65.12% in test [5]; 8.65 s in test [6]. For the same compound, the Activity came out at 4.21 s in test [7]; 4.9 s in test [8]; 4.94 s in test [9]; 9.25 s in [10]; 9.23 s in [11].

Consider `Clc1cccc(-c2nc(-c3ccccc3)c(-c3ccccc3)[nH]2)c1`, for which the Activity in test [1] is on record as 4.98 s; in test [2], 4.12 s; in test [3] it was 6.18 s; in test [4] it was 6.89 s; in [5] it was 55.82%; in test [6] it was 7.78 s. Also, the Activity was determined as 4.12 s in [7]; 4.68 s in [8]; 5.14 s in [9]; 8.91 s in test [10]; 8.18 s in [11].

In the case of `Oc1ccccc1-c1nc(-c2ccccc2)c(-c2ccccc2)[nH]1`, the Activity in test [1] stood at 5.82 s; in test [2] it was 4.2 s; in test [3] it was 6.32 s; in [4] it was 7.53 s; in test [5], 60.47%; in [6], 8.59 s. Further, the Activity in [7] turned out to be 4.18 s; in test [8], 4.89 s; in test [9], 4.93 s; in test [10], 9.16 s; in test [11] it was 9.12 s.

Turning to `COc1ccc(-c2nc(-c3ccccc3)c(-c3ccccc3)[nH]2)cc1`, the Activity in [1] is given as 7.45 s; in test [2], 4.58 s; in test [3], 7.89 s; in test [4] it was 9.17 s; in test [5] it was 86.05%; in test [6] it was 9.67 s. Moreover, the Activity in test [7] came to 4.98 s; in [8], 4.87 s; in [9], 5.02 s; in test [10] it was 10.87 s; in test [11], 10.83 s. Moreover, the inhibition in vivo at 10 mg/kg in test [12] was found to be 86%.

On to `Clc1ccccc1-c1nc(-c2ccccc2)c(-c2ccccc2)[nH]1`, for which the Activity came to 5.78 s in [1]; 4.2 s in test [2]; 6.25 s in [3]; 7.27 s in test [4]; 62.8% in [5]; 8.2 s in test [6]. The Activity was found to be 4.14 s in [7]; 4.67 s in test [8]; 4.62 s in test [9]; 9.01 s in [10]; 8.85 s in test [11].

On to `Cc1ccccc1-c1nc(-c2ccccc2)c(-c2ccccc2)[nH]1`, for which the Activity in test [1] was 4.52 s; in [2], 4.11 s; in [3] it was 4.67 s; in [4], 4.98 s; in test [5], 18.61%; in test [6] it was 4.79 s. Besides, the Activity in test [7] was 4.12 s; in test [8] it was 4.5 s; in test [9] it was 4.55 s; in [10] it was 5.79 s; in test [11] it was 5.52 s.

`COc1ccc2c(c1)c(CC(=O)O)c(C)n2C(=O)c1ccc(Cl)cc1` [INDOMETHACIN]: the inhibition in vivo at 10 mg/kg in test [12] was 95.3%.
